Results: ChEMBL document CHEMBL3097988, “Synthesis and characterization of new N-(4-(4-chloro-1H-imidazol-1-yl)-3-methoxyphenyl)amide/sulfonamide derivatives as possible antimicrobial and antitubercular agents” (2014)
In brackets after ≈: the same amount, converted by molar mass.

Test system: Mycobacterium tuberculosis
Test: Antimicrobial activity against multi drug-resistant Mycobacterium tuberculosis after 7 days by resazurin assay
Assay type: functional
Conditions: 168 h
Method in brief: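 Resazurin microtitre assay. Cultures were grown in Middlebrook 7H9 with 10% OADC and added to fresh medium in 96-well plates. Test compounds came from 2 mg/mL DMF stocks, with DMF-only controls. Plates were incubated 7 days at 37 °C, then resazurin was added and read after 1 h at 37 °C. MIC was the lowest concentration preventing the blue-to-pink change.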

Row | SMILES | MIC [µg/mL]
1 | COc1cc(NC(=O)c2ccccc2)ccc1-n1cnc(Cl)c1 | 25 (≈ 76.3 µM)
2 | CO[C@H]1/C=C/O[C@@]2(C)Oc3c(C)c(O)c4c(O)c(c(/C=N/N5CCN(C)CC5)c(O)c4c3C2=O)NC(=O)/C(C)=C\C=C\[C@H](C)[C@H](O)[C@@H](C)[C@@H](O)[C@@H](C)[C@H](OC(C)=O)[C@@H]1C [RIFAMPIN] | 25 (≈ 30.4 µM)
3 | COc1cc(NS(=O)(=O)c2cccc([N+](=O)[O-])c2Cl)ccc1-n1cnc(Cl)c1 | 25 (≈ 56.4 µM)
4 | COc1cc(NS(=O)(=O)c2ccccc2)ccc1-n1cnc(Cl)c1 | 25 (≈ 68.7 µM)
5 | COc1cc(NC(=O)c2cc(F)cc(C(F)(F)F)c2)ccc1-n1cnc(Cl)c1 | > 50
6 | COc1cc(NS(=O)(=O)c2ccc(Cl)cc2Cl)ccc1-n1cnc(Cl)c1 | > 50
7 | COc1cc(NC(=O)C2(c3ccc(Cl)cc3)CC2)ccc1-n1cnc(Cl)c1 | 25 (≈ 62.1 µM)
8 | COc1cc(NS(=O)(=O)c2cccs2)ccc1-n1cnc(Cl)c1 | > 50
9 | COc1cc(NS(=O)(=O)Cc2cccc(C(F)(F)F)c2)ccc1-n1cnc(Cl)c1 | > 50
10 | COc1cc(NC(=O)c2ccc(C(F)(F)F)cc2)ccc1-n1cnc(Cl)c1 | > 50
11 | COc1cc(NC(=O)c2ccc([N+](=O)[O-])cc2)ccc1-n1cnc(Cl)c1 | > 50
12 | COc1ccc(S(=O)(=O)Nc2ccc(-n3cnc(Cl)c3)c(OC)c2)cc1OC | > 50
13 | COc1cc(NS(=O)(=O)c2ccc([N+](=O)[O-])cc2)ccc1-n1cnc(Cl)c1 | 6.25 (≈ 15.3 µM)
14 | COc1cc(NS(=O)(=O)c2cccc(C(C)C#N)c2)ccc1-n1cnc(Cl)c1 (centres undefined) | 25 (≈ 60 µM)
15 | COc1cc(NC(=O)c2cccs2)ccc1-n1cnc(Cl)c1 | > 50
16 | COc1cc(NC(=O)c2ccco2)ccc1-n1cnc(Cl)c1 | > 50
17 | COc1cc(NC(=O)Cc2cccc(C(F)(F)F)c2)ccc1-n1cnc(Cl)c1 | > 50
18 | COc1cc(NS(=O)(=O)c2ccco2)ccc1-n1cnc(Cl)c1 | 25 (≈ 70.7 µM)
19 | COc1cc(F)c(C(=O)Nc2ccc(-n3cnc(Cl)c3)c(OC)c2)c(F)c1 | > 50
20 | COc1cc(NC(=O)c2c(F)ccc(C(F)(F)F)c2Cl)ccc1-n1cnc(Cl)c1 | 25 (≈ 55.8 µM)
21 | COc1cc(NS(=O)(=O)c2ccc(C(F)(F)F)cc2)ccc1-n1cnc(Cl)c1 | 6.25 (≈ 14.5 µM)
22 | COc1cc(F)c(S(=O)(=O)Nc2ccc(-n3cnc(Cl)c3)c(OC)c2)c(C(F)(F)F)c1 | 25 (≈ 52.1 µM)
23 | COc1cc(NC(=O)c2cccc([N+](=O)[O-])c2Cl)ccc1-n1cnc(Cl)c1 | > 50
24 | NNC(=O)c1ccncc1 [ISONIAZID] | 12.5 (≈ 91.1 µM)
25 | COc1cc(NC(=O)c2cccc(C(C)C#N)c2)ccc1-n1cnc(Cl)c1 (centres undefined) | > 50
26 | COc1cc(NS(=O)(=O)c2cc(F)cc(C(F)(F)F)c2)ccc1-n1cnc(Cl)c1 | 6.25 (≈ 13.9 µM)
27 | COc1cc(NS(=O)(=O)C2(c3ccc(Cl)cc3)CC2)ccc1-n1cnc(Cl)c1 | > 50
28 | COc1cc(NC(=O)c2ccc(Cl)cc2Cl)ccc1-n1cnc(Cl)c1 | 25 (≈ 63 µM)
29 | COc1cc(NS(=O)(=O)c2c(F)ccc(C(F)(F)F)c2Cl)ccc1-n1cnc(Cl)c1 | 6.25 (≈ 12.9 µM)
